# Test results taken from ChEMBL document CHEMBL5058577, “EUbOPEN Chemogenomics Library 2 (Multiplex)” (2022).
# Tested on: Fibroblast
# Test: Multiplex assay against human fibroblast
# Format: toxicity, cell-based
# In short: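 Four dyes were applied at seeding to live cells: Hoechst33342, BioTracker Green Microtubule Cytoskeleton Dye, MitoTracker Red and Annexin V Alexa Fluor 680. Imaging after compound addition used a CQ1 microscope at 37°C and 5% CO2. CellPathfinder machine-learning gating then sorted cells into Hoechst high-intensity objects or normal cells, normal cells into healthy, pyknosed or fragmented nuclei, and pyknosed cells into mitotic or apoptotic, with tubulin, mitochondrial-mass and membrane-permeability phenotypes given as per cents of healthy-nucleus cells.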
# [1] = 12 h, 1 µM, compound concentration 1 uM, replicate 1
# [2] = 12 h, 1 µM, compound concentration 1 uM, replicate 2
# [3] = 12 h, 10 µM, compound concentration 10 uM, replicate 1
# [4] = 12 h, 10 µM, compound concentration 10 uM, replicate 2
# [5] = 24 h, 1 µM, compound concentration 1 uM, replicate 1
# [6] = 24 h, 1 µM, compound concentration 1 uM, replicate 2
# [7] = 24 h, 10 µM, compound concentration 10 uM, replicate 1
# [8] = 24 h, 10 µM, compound concentration 10 uM, replicate 2
# [9] = 48 h, 1 µM, compound concentration 1 uM, replicate 1
# [10] = 48 h, 1 µM, compound concentration 1 uM, replicate 2
# [11] = 48 h, 10 µM, compound concentration 10 uM, replicate 1
# [12] = 48 h, 10 µM, compound concentration 10 uM, replicate 2
smiles,measurement,setting,value
O=C1COc2nccc(-c3ccccc3F)c2CN1Cc1cc(C(F)(F)F)cc(C(F)(F)F)c1,Population Apoptotic (%),[1],38%
same,Population Fragmented Nuclei (%),[1],12%
same,Population Healthy Nuclei (%),[1],74%
same,Population Hoechst High Intensity Objects (%),[1],2%
same,Population Membrane Permeable-Phenotype (%),[1],1%
same,Population Mitochondria Different-Phenotype (%),[1],7%
same,Population Mitotic Cells (%),[1],61%
same,Population Normal (%),[1],97%
same,Population Pyknosed Nuclei (%),[1],13%
same,Population Tubulin-Different-Phenotype (%),[1],27%
same,Total Cell Count,[1],195
same,Population Apoptotic (%),[2],29%
same,Population Fragmented Nuclei (%),[2],17%
same,Population Healthy Nuclei (%),[2],62%
same,Population Hoechst High Intensity Objects (%),[2],0%
same,Population Mitochondria Different-Phenotype (%),[2],5%
same,Population Mitotic Cells (%),[2],70%
same,Population Normal (%),[2],99%
same,Population Pyknosed Nuclei (%),[2],20%
same,Population Tubulin-Different-Phenotype (%),[2],32%
same,Total Cell Count,[2],135
same,Population Apoptotic (%),[3],54%
same,Population Fragmented Nuclei (%),[3],15%
same,Population Healthy Nuclei (%),[3],69%
same,Population Hoechst High Intensity Objects (%),[3],5%
same,Population Membrane Permeable-Phenotype (%),[3],0%
same,Population Mitochondria Different-Phenotype (%),[3],10%
same,Population Mitotic Cells (%),[3],45%
same,Population Normal (%),[3],94%
same,Population Pyknosed Nuclei (%),[3],14%
same,Population Tubulin-Different-Phenotype (%),[3],66%
same,Total Cell Count,[3],161
same,Population Apoptotic (%),[4],37%
same,Population Fragmented Nuclei (%),[4],24%
same,Population Healthy Nuclei (%),[4],51%
same,Population Hoechst High Intensity Objects (%),[4],8%
same,Population Membrane Permeable-Phenotype (%),[4],4%
same,Population Mitochondria Different-Phenotype (%),[4],12%
same,Population Mitotic Cells (%),[4],62%
same,Population Normal (%),[4],91%
same,Population Pyknosed Nuclei (%),[4],23%
same,Population Tubulin-Different-Phenotype (%),[4],50%
same,Total Cell Count,[4],132
same,Population Apoptotic (%),[5],53%
same,Population Fragmented Nuclei (%),[5],11%
same,Population Healthy Nuclei (%),[5],74%
same,Population Hoechst High Intensity Objects (%),[5],3%
same,Population Membrane Permeable-Phenotype (%),[5],0%
same,Population Mitochondria Different-Phenotype (%),[5],6%
same,Population Mitotic Cells (%),[5],46%
same,Population Normal (%),[5],96%
same,Population Pyknosed Nuclei (%),[5],14%
same,Population Tubulin-Different-Phenotype (%),[5],23%
same,Total Cell Count,[5],203
same,Population Apoptotic (%),[6],34%
same,Population Fragmented Nuclei (%),[6],20%
same,Population Healthy Nuclei (%),[6],58%
same,Population Hoechst High Intensity Objects (%),[6],2%
same,Population Membrane Permeable-Phenotype (%),[6],2%
same,Population Mitochondria Different-Phenotype (%),[6],3%
same,Population Mitotic Cells (%),[6],65%
same,Population Normal (%),[6],97%
same,Population Pyknosed Nuclei (%),[6],20%
same,Population Tubulin-Different-Phenotype (%),[6],39%
same,Total Cell Count,[6],142
same,Population Apoptotic (%),[7],66%
same,Population Fragmented Nuclei (%),[7],18%
same,Population Healthy Nuclei (%),[7],71%
same,Population Hoechst High Intensity Objects (%),[7],3%
same,Population Membrane Permeable-Phenotype (%),[7],0%
same,Population Mitochondria Different-Phenotype (%),[7],11%
same,Population Mitotic Cells (%),[7],33%
same,Population Normal (%),[7],96%
same,Population Pyknosed Nuclei (%),[7],9%
same,Population Tubulin-Different-Phenotype (%),[7],57%
same,Total Cell Count,[7],162
same,Population Apoptotic (%),[8],55%
same,Population Fragmented Nuclei (%),[8],26%
same,Population Healthy Nuclei (%),[8],56%
same,Population Hoechst High Intensity Objects (%),[8],6%
same,Population Membrane Permeable-Phenotype (%),[8],7%
same,Population Mitochondria Different-Phenotype (%),[8],5%
same,Population Mitotic Cells (%),[8],45%
same,Population Normal (%),[8],93%
same,Population Pyknosed Nuclei (%),[8],16%
same,Population Tubulin-Different-Phenotype (%),[8],61%
same,Total Cell Count,[8],129
same,Population Apoptotic (%),[9],75%
same,Population Fragmented Nuclei (%),[9],16%
same,Population Healthy Nuclei (%),[9],75%
same,Population Hoechst High Intensity Objects (%),[9],5%
same,Population Membrane Permeable-Phenotype (%),[9],0%
same,Population Mitochondria Different-Phenotype (%),[9],4%
same,Population Mitotic Cells (%),[9],25%
same,Population Normal (%),[9],94%
same,Population Pyknosed Nuclei (%),[9],8%
same,Population Tubulin-Different-Phenotype (%),[9],28%
same,Total Cell Count,[9],210
same,Population Apoptotic (%),[10],31%
same,Population Fragmented Nuclei (%),[10],29%
same,Population Healthy Nuclei (%),[10],55%
same,Population Hoechst High Intensity Objects (%),[10],6%
same,Population Membrane Permeable-Phenotype (%),[10],1%
same,Population Mitochondria Different-Phenotype (%),[10],1%
same,Population Mitotic Cells (%),[10],68%
same,Population Normal (%),[10],93%
same,Population Pyknosed Nuclei (%),[10],14%
same,Population Tubulin-Different-Phenotype (%),[10],25%
same,Total Cell Count,[10],143
same,Population Apoptotic (%),[11],72%
same,Population Fragmented Nuclei (%),[11],20%
same,Population Healthy Nuclei (%),[11],72%
same,Population Hoechst High Intensity Objects (%),[11],2%
same,Population Membrane Permeable-Phenotype (%),[11],0%
same,Population Mitochondria Different-Phenotype (%),[11],14%
same,Population Mitotic Cells (%),[11],27%
same,Population Normal (%),[11],97%
same,Population Pyknosed Nuclei (%),[11],6%
same,Population Tubulin-Different-Phenotype (%),[11],62%
same,Total Cell Count,[11],172
same,Population Apoptotic (%),[12],60%
same,Population Fragmented Nuclei (%),[12],39%
same,Population Healthy Nuclei (%),[12],49%
same,Population Hoechst High Intensity Objects (%),[12],5%
same,Population Membrane Permeable-Phenotype (%),[12],1%
same,Population Mitochondria Different-Phenotype (%),[12],8%
same,Population Mitotic Cells (%),[12],40%
same,Population Normal (%),[12],94%
same,Population Pyknosed Nuclei (%),[12],11%
same,Population Tubulin-Different-Phenotype (%),[12],47%
same,Total Cell Count,[12],144
CN(C)CCCc1cc(C(=O)Nc2ccc(-c3ccncc3)cc2)ccc1O.Cl.Cl,Population Apoptotic (%),[1],31%
same,Population Fragmented Nuclei (%),[1],15%
same,Population Healthy Nuclei (%),[1],65%
same,Population Hoechst High Intensity Objects (%),[1],4%
same,Population Membrane Permeable-Phenotype (%),[1],0%
same,Population Mitochondria Different-Phenotype (%),[1],7%
same,Population Mitotic Cells (%),[1],68%
same,Population Normal (%),[1],95%
same,Population Pyknosed Nuclei (%),[1],18%
same,Population Tubulin-Different-Phenotype (%),[1],22%
same,Total Cell Count,[1],122
same,Population Apoptotic (%),[2],44%
same,Population Fragmented Nuclei (%),[2],22%
same,Population Healthy Nuclei (%),[2],52%
same,Population Hoechst High Intensity Objects (%),[2],2%
same,Population Membrane Permeable-Phenotype (%),[2],4%
same,Population Mitochondria Different-Phenotype (%),[2],4%
same,Population Mitotic Cells (%),[2],55%
same,Population Normal (%),[2],97%
same,Population Pyknosed Nuclei (%),[2],24%
same,Population Tubulin-Different-Phenotype (%),[2],40%
same,Total Cell Count,[2],120
same,Population Apoptotic (%),[3],68%
same,Population Fragmented Nuclei (%),[3],33%
same,Population Healthy Nuclei (%),[3],58%
same,Population Hoechst High Intensity Objects (%),[3],7%
same,Population Membrane Permeable-Phenotype (%),[3],0%
same,Population Mitochondria Different-Phenotype (%),[3],15%
same,Population Mitotic Cells (%),[3],31%
same,Population Normal (%),[3],92%
same,Population Pyknosed Nuclei (%),[3],7%
same,Population Tubulin-Different-Phenotype (%),[3],43%
same,Total Cell Count,[3],305
same,Population Apoptotic (%),[4],48%
same,Population Fragmented Nuclei (%),[4],31%
same,Population Healthy Nuclei (%),[4],51%
same,Population Hoechst High Intensity Objects (%),[4],4%
same,Population Membrane Permeable-Phenotype (%),[4],4%
same,Population Mitochondria Different-Phenotype (%),[4],6%
same,Population Mitotic Cells (%),[4],51%
same,Population Normal (%),[4],95%
same,Population Pyknosed Nuclei (%),[4],17%
same,Population Tubulin-Different-Phenotype (%),[4],45%
same,Total Cell Count,[4],236
same,Population Apoptotic (%),[5],30%
same,Population Fragmented Nuclei (%),[5],16%
same,Population Healthy Nuclei (%),[5],66%
same,Population Hoechst High Intensity Objects (%),[5],1%
same,Population Membrane Permeable-Phenotype (%),[5],2%
same,Population Mitochondria Different-Phenotype (%),[5],3%
same,Population Mitotic Cells (%),[5],70%
same,Population Normal (%),[5],98%
same,Population Pyknosed Nuclei (%),[5],17%
same,Population Tubulin-Different-Phenotype (%),[5],25%
same,Total Cell Count,[5],119
same,Population Apoptotic (%),[6],37%
same,Population Fragmented Nuclei (%),[6],22%
same,Population Healthy Nuclei (%),[6],50%
same,Population Hoechst High Intensity Objects (%),[6],4%
same,Population Membrane Permeable-Phenotype (%),[6],1%
same,Population Mitochondria Different-Phenotype (%),[6],7%
same,Population Mitotic Cells (%),[6],62%
same,Population Normal (%),[6],95%
same,Population Pyknosed Nuclei (%),[6],27%
same,Population Tubulin-Different-Phenotype (%),[6],45%
same,Total Cell Count,[6],111
same,Population Apoptotic (%),[7],47%
same,Population Fragmented Nuclei (%),[7],30%
same,Population Healthy Nuclei (%),[7],63%
same,Population Hoechst High Intensity Objects (%),[7],6%
same,Population Membrane Permeable-Phenotype (%),[7],0%
same,Population Mitochondria Different-Phenotype (%),[7],11%
same,Population Mitotic Cells (%),[7],52%
same,Population Normal (%),[7],93%
same,Population Pyknosed Nuclei (%),[7],5%
same,Population Tubulin-Different-Phenotype (%),[7],40%
same,Total Cell Count,[7],339
same,Population Apoptotic (%),[8],42%
same,Population Fragmented Nuclei (%),[8],31%
same,Population Healthy Nuclei (%),[8],53%
same,Population Hoechst High Intensity Objects (%),[8],4%
same,Population Membrane Permeable-Phenotype (%),[8],5%
same,Population Mitochondria Different-Phenotype (%),[8],5%
same,Population Mitotic Cells (%),[8],57%
same,Population Normal (%),[8],95%
same,Population Pyknosed Nuclei (%),[8],14%
same,Population Tubulin-Different-Phenotype (%),[8],42%
same,Total Cell Count,[8],242
same,Population Apoptotic (%),[9],62%
same,Population Fragmented Nuclei (%),[9],28%
same,Population Healthy Nuclei (%),[9],59%
same,Population Hoechst High Intensity Objects (%),[9],0%
same,Population Membrane Permeable-Phenotype (%),[9],0%
same,Population Mitochondria Different-Phenotype (%),[9],1%
same,Population Mitotic Cells (%),[9],37%
same,Population Normal (%),[9],99%
same,Population Pyknosed Nuclei (%),[9],12%
same,Population Tubulin-Different-Phenotype (%),[9],29%
same,Total Cell Count,[9],126
same,Population Apoptotic (%),[10],50%
same,Population Fragmented Nuclei (%),[10],23%
same,Population Healthy Nuclei (%),[10],54%
same,Population Hoechst High Intensity Objects (%),[10],8%
same,Population Membrane Permeable-Phenotype (%),[10],1%
same,Population Mitochondria Different-Phenotype (%),[10],5%
same,Population Mitotic Cells (%),[10],50%
same,Population Normal (%),[10],91%
same,Population Pyknosed Nuclei (%),[10],21%
same,Population Tubulin-Different-Phenotype (%),[10],46%
same,Total Cell Count,[10],111
same,Population Apoptotic (%),[11],56%
same,Population Fragmented Nuclei (%),[11],28%
same,Population Healthy Nuclei (%),[11],60%
same,Population Hoechst High Intensity Objects (%),[11],11%
same,Population Membrane Permeable-Phenotype (%),[11],0%
same,Population Mitochondria Different-Phenotype (%),[11],8%
same,Population Mitotic Cells (%),[11],43%
same,Population Normal (%),[11],88%
same,Population Pyknosed Nuclei (%),[11],11%
same,Population Tubulin-Different-Phenotype (%),[11],48%
same,Total Cell Count,[11],321
same,Population Apoptotic (%),[12],51%
same,Population Fragmented Nuclei (%),[12],35%
same,Population Healthy Nuclei (%),[12],53%
same,Population Hoechst High Intensity Objects (%),[12],2%
same,Population Membrane Permeable-Phenotype (%),[12],3%
same,Population Mitochondria Different-Phenotype (%),[12],2%
same,Population Mitotic Cells (%),[12],48%
same,Population Normal (%),[12],97%
same,Population Pyknosed Nuclei (%),[12],10%
same,Population Tubulin-Different-Phenotype (%),[12],39%
same,Total Cell Count,[12],261
